Measurements gathered from unrelated publications.
Compare with care: the assays were run in different laboratories.
Target: Death-associated protein kinase 1 (DAPK1, Homo sapiens, UniProt P53355)

| Structure (SMILES) | assay | setting | remaining binding [%] |
| --- | --- | --- | --- |
| N[C@@H]1CCN(c2nccc(-c3cnn4ncccc34)n2)C1 | binding | 1 µM | 97 |
| c1ccc(N2CCN(Cc3nc4ccccc4[nH]3)CC2)nc1 | binding, competition with immobilised ligand | 1 µM | 100 |
| O=C(c1ccc(Nc2ncc(Cl)c(-c3cc4ccccc4s3)n2)cc1)N1CCC(N2CCCC2)CC1 | binding, competition with immobilised ligand | 1 µM | 20 |
| Cc1cnn2ncc(-c3ccnc(N(C)C)n3)c2c1 | binding | 1 µM | 74 |
| O=C(c1ccc(Nc2nccc(-c3cc4ccccc4s3)n2)cc1)N1CCC(N2CCCC2)CC1 | binding, competition with immobilised ligand | 1 µM | 13 |
| COc1cnc(Nc2cccc(S(N)(=O)=O)c2)nc1N1CCN(c2ccccc2)CC1 | binding, competition with immobilised ligand | 1 µM | 83 |
| CNCc1ccccc1-c1csc([C@H](C)Nc2nc(C)nc3cc(OC)c(OC)cc23)c1 | cell-free assay, competition with immobilised ligand | 1 µM | 100 |
| FC(F)(F)Oc1cccc(-c2cnc3ccc(-c4ccncc4)nn23)c1 | cell-free assay, competition with immobilised ligand | 5 µM | 89 |
| CN(CCCC(F)(F)F)c1nccc(-c2cnn3ncccc23)n1 | binding | 1 µM | 100 |
| CS(=O)(=O)c1cc(C2(NC(=O)c3cncc4c3cnn4-c3ccc(F)cc3)CC2)ccn1 | cell-free assay, competition with immobilised ligand | 1 µM | 83 |
| c1cncc(-c2cccc(Nc3nccc(NC4CCCCC4)n3)c2)c1 | binding, competition with immobilised ligand | 10 µM | 90 |
| O=C(Nc1c[nH]nc1C(=O)NC1CCNCC1)c1cc(F)cc(F)c1 | binding, competition with immobilised ligand | 1 µM | 100 |
| c1cnn2ncc(-c3ccnc(N4CCC45COC5)n3)c2c1 | binding | 1 µM | 79 |
| COc1cc(-c2cn(C3CCc4c(F)cccc4N(CC(F)(F)F)C3=O)nn2)ccc1-n1cnc(C)c1 (stereo not drawn) | cell-free assay, competition with immobilised ligand | 1 µM | 99 |
| CN(c1nccc(-c2cnn3ncccc23)n1)C1CC1 | binding | 1 µM | 100 |
| C=CC(=O)N1CCC(C(=O)NCC(=O)N2CCN(c3nc(-c4cnc(N)nc4C(F)F)nc(N4CCOCC4)n3)CC2)CC1 | binding, competition with immobilised ligand | 1 µM | 96 |
| Cn1nc(C(=O)NCc2ccc(C(=O)O)cc2)cc1-c1ccc2[nH]ccc2c1 | cell-free assay, competition with immobilised ligand | 0.1 µM | 97 |
| C[C@H]1CCN(c2nccc(-c3cnn4ncccc34)n2)C1 | binding | 1 µM | 71 |
| Cc1cnc(Nc2ccc(C(=O)N3CCC(N4CCCC4)CC3)cc2)nc1-c1cc2ccccc2s1 | binding, competition with immobilised ligand | 1 µM | 16 |
| O=C1CCc2cc(Nc3cc(OC4CCOCC4)c([N+](=O)[O-])cc3Cl)ccc2N1 | cell-free assay, competition with immobilised ligand | 1 µM | 90 |
| COc1ncc2cc3ccccc3nc2c1C#N | cell-free assay, competition with immobilised ligand | 5 µM | 95 |
